Reference: ChEMBL document CHEMBL3045304, “Sesquiterpene lactones with potential use as natural herbicide models. 2. guaianolides” (2000)
The source made the active and inactive calls. The rule behind the calls is not given here.

Columns and labels:
Solanum lycopersicum [1] = test: Stimulation of germination of Solanum lycopersicum cv. Tres Cantos (tomato) at 0.1 mM or 1 mM after 5 days relative to untreated control; type: functional
Method in brief: (§1)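 Lettuce and tomato seeds, 25 per dish on filter paper, received 5 mL test solution. Incubation was 5 days in the dark at 25 °C, with four replicates per concentration. Solutions were made at 10^-3 or 10^-4 M in 10 mM MES, diluted serially, and adjusted to pH 6.0. Parallel controls were run. Results are % difference from control.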

Lactuca sativa [2] = test: Inhibition of root length of Lactuca sativa cv. Roman (lettuce) at 0.1 mM or 1 mM after 5 days relative to untreated control; type: functional; method in brief: as §1
Lepidium sativum [3] = test: Inhibition of root length of Lepidium sativum at 0.1 mM or 1 mM after 4 days relative to untreated control
Allium cepa [4] = test: Stimulation of root length of Allium cepa cv. Valenciana (onion) at 0.1 mM or 1 mM after 7 days relative to untreated control
Triticum aestivum [5] = test: Stimulation of hypocotyl length of Triticum aestivum cv. Cortex (wheat) at 0.1 mM or 1 mM after 5 days relative to untreated control; type: functional
Method in brief: (§2)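 Wheat: 10 seeds per dish on filter paper with 5 mL test solution, 5 days in the dark at 25 °C, 10 replicates per concentration. Stock test solutions were 10^-3 or 10^-4 M in 10 mM MES, with lower levels made by dilution, all at pH 6.0. Parallel controls were run. Output is % difference from control.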

Lepidium sativum [6] = test: Inhibition of hypocotyl length of Lepidium sativum at 0.1 mM or 1 mM after 5 days relative to untreated control; type: functional
Solanum lycopersicum [7] = test: Stimulation of root length of Solanum lycopersicum cv. Tres Cantos (tomato) at 0.1 mM or 1 mM after 5 days relative to untreated control; type: functional; method in brief: as §1
Allium cepa [8] = test: Inhibition of hypocotyl length of Allium cepa cv. Valenciana (onion) at 0.1 mM or 1 mM after 7 days relative to untreated control
Lactuca sativa [9] = test: Inhibition of hypocotyl length of Lactuca sativa cv. Roman (lettuce) at 0.1 mM or 1 mM after 5 days relative to untreated control; type: functional; method in brief: as §1
Lactuca sativa [10] = test: Stimulation of root length of Lactuca sativa cv. Roman (lettuce) at 0.1 mM or 1 mM after 5 days relative to untreated control; type: functional; method in brief: as §1
Triticum aestivum [11] = test: Inhibition of root length of Triticum aestivum cv. Cortex (wheat) at 0.1 mM or 1 mM after 5 days relative to untreated control; type: functional; method in brief: as §2
Solanum lycopersicum [12] = test: Stimulation of hypocotyl length of Solanum lycopersicum cv. Tres Cantos (tomato) at 0.1 mM or 1 mM after 5 days relative to untreated control; type: functional; method in brief: as §1
Triticum aestivum [13] = test: Inhibition of hypocotyl length of Triticum aestivum cv. Cortex (wheat) at 0.1 mM or 1 mM after 5 days relative to untreated control; type: functional; method in brief: as §2
Allium cepa [14] = test: Inhibition of root length of Allium cepa cv. Valenciana (onion) at 0.1 mM or 1 mM after 5 days relative to untreated control; type: functional
Triticum aestivum [15] = test: Stimulation of germination of Triticum aestivum cv. Cortex (wheat) at 0.1 mM or 1 mM after 5 days relative to untreated control; type: functional; method in brief: as §2
Lactuca sativa [16] = test: Stimulation of hypocotyl length of Lactuca sativa cv. Roman (lettuce) at 0.1 mM or 1 mM after 5 days relative to untreated control; type: functional; method in brief: as §1
Lepidium sativum [17] = test: Stimulation of root length of Lepidium sativum at 0.1 mM or 1 mM after 5 days relative to untreated control; type: functional
Allium cepa [18] = test: Stimulation of germination of Allium cepa cv. Valenciana (onion) at 0.1 mM or 1 mM after 5 days relative to untreated control; type: functional
Solanum lycopersicum [19] = test: Inhibition of root length of Solanum lycopersicum cv. Tres Cantos (tomato) at 0.1 mM or 1 mM after 5 days relative to untreated control; type: functional; method in brief: as §1
Lepidium sativum [20] = test: Stimulation of hypocotyl length of Lepidium sativum at 0.1 mM or 1 mM after 5 days relative to untreated control; type: functional
Triticum aestivum [21] = test: Inhibition of germination of Triticum aestivum cv. Cortex (wheat) at 0.1 mM or 1 mM after 5 days relative to untreated control; type: functional; method in brief: as §2
Solanum lycopersicum [22] = test: Inhibition of hypocotyl length of Solanum lycopersicum cv. Tres Cantos (tomato) at 0.1 mM or 1 mM after 5 days relative to untreated control; type: functional; method in brief: as §1
Allium cepa [23] = test: Inhibition of germination of Allium cepa cv. Valenciana (onion) at 0.1 mM or 1 mM after 5 days relative to untreated control; type: functional
Lepidium sativum [24] = test: Inhibition of germination of Lepidium sativum at 0.1 mM or 1 mM after 4 days relative to untreated control
Lactuca sativa [25] = test: Inhibition of germination of Lactuca sativa cv. Roman (lettuce) at 0.1 mM or 1 mM after 5 days relative to untreated control; type: functional; method in brief: as §1
Triticum aestivum [26] = test: Stimulation of root length of Triticum aestivum cv. Cortex (wheat) at 0.1 mM or 1 mM after 5 days relative to untreated control; type: functional; method in brief: as §2
Allium cepa [27] = test: Stimulation of hypocotyl length of Allium cepa cv. Valenciana (onion) at 0.1 mM or 1 mM after 7 days relative to untreated control
Solanum lycopersicum [28] = test: Inhibition of germination of Solanum lycopersicum cv. Tres Cantos (tomato) at 0.1 mM or 1 mM after 5 days relative to untreated control; type: functional; method in brief: as §1
Lactuca sativa [29] = test: Stimulation of germination of Lactuca sativa cv. Roman (lettuce) at 0.1 mM or 1 mM after 5 days relative to untreated control; type: functional; method in brief: as §1

Question: How did the Activity (Solanum lycopersicum [1]) turn out when C=C1CC[C@H]2C(=C)CC[C@@H](C(=C)CO)[C@H](O)[C@@H]12 was run?
Answer: Its Activity is 20%.

Question: What about the inhibition (Lactuca sativa [2]) of the same molecule?
Answer: The inhibition was “inactive”.

Question: And the inhibition (Lepidium sativum [3])?
Answer: Its inhibition is “inactive”.

Question: What about the Activity (Allium cepa [4]) of the same molecule?
Answer: The Activity was “inactive”.

Question: And the Activity (Triticum aestivum [5])?
Answer: Its Activity is under 20%.

Question: What about the inhibition (Lepidium sativum [6]) of the same molecule?
Answer: Its inhibition is “inactive”.

Question: What about the Activity (Solanum lycopersicum [7]) of the same molecule?
Answer: The Activity was under 20%.

Question: And the inhibition (Allium cepa [8])?
Answer: Its inhibition is “inactive”.

Question: And the “inhibition (INH)” value (Lactuca sativa [9])?
Answer: Its value is under 20%.

Question: What about the Activity (Lactuca sativa [10]) of the same molecule?
Answer: The Activity was “inactive”.

Question: What about the “inhibition (INH)” value (Triticum aestivum [11]) of the same molecule?
Answer: Its value is 20%.

Question: And the Activity (Solanum lycopersicum [12])?
Answer: Its Activity is “inactive”.

Question: And the “inhibition (INH)” value (Triticum aestivum [13])?
Answer: Its value is under 20%.

Question: What about the inhibition (Allium cepa [14]) of the same molecule?
Answer: Its inhibition is “inactive”.

Question: What about the Activity (Triticum aestivum [15]) of the same molecule?
Answer: The Activity was “inactive”.

Question: What about the Activity (Lactuca sativa [16]) of the same molecule?
Answer: The Activity was under 20%.

Question: What about the Activity (Lepidium sativum [17]) of the same molecule?
Answer: The Activity was “inactive”.

Question: What about the Activity (Allium cepa [18]) of the same molecule?
Answer: Its Activity is “inactive”.

Question: What about the “inhibition (INH)” value (Solanum lycopersicum [19]) of the same molecule?
Answer: Its value is under 20%.

Question: And the Activity (Lepidium sativum [20])?
Answer: Its Activity is “inactive”.

Question: What about the inhibition (Triticum aestivum [21]) of the same molecule?
Answer: The inhibition was “inactive”.

Question: And the inhibition (Solanum lycopersicum [22])?
Answer: The inhibition was “inactive”.

Question: And the inhibition (Allium cepa [23])?
Answer: The inhibition was “inactive”.

Question: And the Activity (Lepidium sativum [24])?
Answer: The Activity was “inactive”.

Question: And the inhibition (Lepidium sativum [24])?
Answer: Its inhibition is “inactive”.

Question: And the inhibition (Lactuca sativa [25])?
Answer: The inhibition was “inactive”.

Question: And the Activity (Triticum aestivum [26])?
Answer: Its Activity is 20%.

Question: What about the Activity (Allium cepa [27]) of the same molecule?
Answer: Its Activity is “inactive”.

Question: What about the “inhibition (INH)” value (Solanum lycopersicum [28]) of the same molecule?
Answer: Its value is 20%.

Question: And the Activity (Lactuca sativa [29])?
Answer: Its Activity is “inactive”.
